# Experimental data as given in ChEMBL document CHEMBL1687926, “14-Aminocamptothecins: their synthesis, preclinical activity, and potential use for cancer treatment” (J Med Chem, 2011).
# Columns and labels:
# NCI-H460 [1] = assay: Cytotoxicity against human H460 cells after 72 hrs by alamar blue assay; type: functional, cell-based
# Summary of the method: (§1)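 Cells seeded at 4 × 10³ per well and grown 24 h. Compounds dissolved in DMSO and diluted in medium to final concentrations, then incubated 72 h at 37 °C, 5% CO₂. Viable cells read by AlamarBlue; IC₅₀ taken as the concentration giving 50% growth inhibition.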
# PC-3 = assay: Cytotoxicity against human PC3 cells after 72 hrs by alamar blue assay; type: functional, cell-based; conditions: PC-3, 72 h; summary of the method: as §1
# HT-29 = assay: Cytotoxicity against human HT-29 cells after 72 hrs by alamar blue assay; type: functional, cell-based; conditions: HT-29, 72 h; summary of the method: as §1
# SK-MEL-2 = assay: Cytotoxicity against human SK-MEL-2 cells after 72 hrs by alamar blue assay; type: functional, cell-based; conditions: SK-MEL-2, 72 h; summary of the method: as §1
# A-375 = assay: Cytotoxicity against human A375 cells after 72 hrs by alamar blue assay; type: functional, cell-based; conditions: A-375, 72 h; summary of the method: as §1
# Malme-3M = assay: Cytotoxicity against human MALME-3M cells after 72 hrs by alamar blue assay; type: functional, cell-based; summary of the method: as §1
# DU-145 = assay: Cytotoxicity against human DU145 cells after 72 hrs by alamar blue assay; type: functional, cell-based; conditions: DU-145, 72 h; summary of the method: as §1
# LNCaP = assay: Cytotoxicity against human LNCAP cells after 72 hrs by alamar blue assay; type: functional, cell-based; summary of the method: as §1
# IGROV-1 = assay: Cytotoxicity against human IGROV1 cells after 72 hrs by alamar blue assay; type: functional, cell-based; conditions: IGROV-1, 72 h; summary of the method: as §1
# NCI-H460 [2] = assay: Cytotoxicity against human H460 cells after 72 hrs by alamar blue assay in presence of 40 mg/ml HSA; type: functional, cell-based; conditions: NCI-H460, 72 h
# Summary of the method: (§2)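 H460 cells seeded at 4 × 10³ per well and grown 24 h. Compounds then cocultured with cells for 72 h at 37 °C, with or without 40 mg/mL human serum albumin. Viability read by AlamarBlue; IC₅₀ = 50% growth inhibition. Ratio compares the IC₅₀ with HSA to the IC₅₀ without.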
# NCI-H460 [3] = assay: Ratio IC50 for human H460 cells after 72 hrs in presence of 40 mg/ml HSA to IC50 for human H460 cells after 72 hrs; type: functional; summary of the method: as §2
# [4] = Cytotoxicity against human MESSA cells after 72 hrs by alamar blue assay; type: functional, cell-based; conditions: MES-SA; summary of the method: as §1
# [5] = Cytotoxicity against human MES-SA/Dx5 cells overexpressing MDR1 after 72 hrs by alamar blue assay; type: functional, cell-based; conditions: MES-SA/Dx5, 72 h; summary of the method: as §1
# NCI-H69 = assay: Cytotoxicity against human H69 cells after 72 hrs by alamar blue assay; type: functional, cell-based; conditions: NCI-H69, 72 h; summary of the method: as §1
# [6] = Resistance ratio of IC50 for human MES-SA/Dx5 cells overexpressing MDR1 after 72 hrs to IC50 for human MESSA cells after 72 hrs; type: functional
# Summary of the method: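 Cytotoxicity compared in MDR1-overexpressing lines and their parental wild-type lines. 72 h exposure at 37 °C, viability by AlamarBlue, IC₅₀ at 50% growth inhibition. Resistance ratio = IC₅₀ in overexpressing line / IC₅₀ in parental line.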
# [7] = Cytotoxicity against human bone marrow cell by CFU-GM assay; type: cell-based
# [8] = Cytotoxicity against mouse bone marrow cell by CFU-GM assay; type: cell-based
# Summary of the method: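 CFU-GM colony assay on normal human bone marrow (thawed) or mouse femoral marrow (freshly extracted). Human colonies scored after 16-18 days. IC₅₀ taken from triplicate assays.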
# [9] = Ratio of IC50 for mouse bone marrow cell to IC50 for human bone marrow cell; type: cell-based; conditions: bone marrow cells
# Summary of the method: (§3)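 CFU-GM colony assay in triplicate at 2 × 10⁴ cells per culture, using thawed normal human bone marrow or fresh mouse femoral marrow. Colonies were scored after 16-18 days. The IC50 or IC90 from each species gave the mouse/human ratio.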
# [10] = Ratio of IC90 for mouse bone marrow cell to IC90 for human bone marrow cell; type: ADME, cell-based; conditions: bone marrow cells; summary of the method: as §3
# [11] = Tmax in CD-1 mouse plasma at 50 mg/kg, ip by LC/MS/MS analysis; type: ADME, organism-based; design: dose 50 mg/kg, route intraperitoneal
# Summary of the method: (§4)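 CD-1 mice (~25 g) given 50 mg/kg ip in 5% DMSO/5% Tween 80 in water; three mice per time point, sampled up to 480 min. Blood taken by cardiac puncture into EDTA, then whole brain excised and homogenized in water. Proteins precipitated with ice-cold acetonitrile containing propranolol internal standard; supernatant analysed by HPLC/MS/MS.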
# [12] = Cmax in CD-1 mouse plasma at 50 mg/kg, ip by LC/MS/MS analysis; type: ADME, organism-based; design: dose 50 mg/kg, route intraperitoneal; summary of the method: as §4
# [13] = AUC in CD-1 mouse plasma at 50 mg/kg, ip by LC/MS/MS analysis; type: ADME, organism-based; design: dose 50 mg/kg, route intraperitoneal; summary of the method: as §4
# [14] = Half life in CD-1 mouse plasma at 50 mg/kg, ip by LC/MS/MS analysis; type: ADME, organism-based; design: dose 50 mg/kg, route intraperitoneal; summary of the method: as §4
# [15] = Tmax in CD-1 mouse brain at 50 mg/kg, ip by LC/MS/MS analysis; type: ADME, organism-based; design: dose 50 mg/kg, route intraperitoneal; summary of the method: as §4
# [16] = Cmax in CD-1 mouse brain at 50 mg/kg, ip by LC/MS/MS analysis; type: ADME, organism-based; design: dose 50 mg/kg, route intraperitoneal; summary of the method: as §4
# [17] = AUC in CD-1 mouse brain at 50 mg/kg, ip by LC/MS/MS analysis; type: ADME, organism-based; design: dose 50 mg/kg, route intraperitoneal; summary of the method: as §4
# [18] = Half life in CD-1 mouse brain at 50 mg/kg, ip by LC/MS/MS analysis; type: ADME, organism-based; design: dose 50 mg/kg, route intraperitoneal; summary of the method: as §4
# [19] = Ratio of drug level in brain to plasma in CD-1 mouse at 50 mg/kg, ip; type: ADME, organism-based; design: dose 50 mg/kg, route intraperitoneal; summary of the method: as §4
# NCI-H460 [20] = assay: Antitumor activity against human H460 cells xenografted in nu/nu mouse assessed as tumor growth inhibition at 30 mg/kg, po QD for 5 days followed by 2days without treatment for 2 weeks; type: functional; design: scale not given: the % may be the effect or the level left
# Summary of the method: (§5)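 Female nude (nu/nu) mice (males for prostate model) implanted sc in the flank with tumor cells (1 × 10⁶ for H460). Dosing began at 100-150 mm³, 10 mice/group. Oral gavage in 5% DMSO/5% Tween 80/1% CMC in water, 5 days on/2 off per cycle, 2 or 4 cycles. Volume = length×width²/2, measured twice weekly. TGI = (1 − ΔT/ΔC)×100; TGD = extra days to reach 500 mm³ versus control.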
# NCI-H460 [21] = assay: Antitumor activity against human H460 cells xenografted in nu/nu mouse assessed as tumor growth delay at 30 mg/kg, po QD for 5 days followed by 2days without treatment for 2 weeks; type: functional; summary of the method: as §5
# Mus musculus = assay: Toxicity in nu/nu mouse assessed as body weight loss at 30 mg/kg, po QD for 5 days followed by 2 days without treatment for 2 weeks; type: organism-based; design: dose 30 mg/kg, route oral; conditions: in vivo
# Summary of the method: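 Female nude (nu/nu) mice (males for prostate model) bearing sc xenografts, dosing started at 100-150 mm³, 10/group. Oral gavage in 5% DMSO/5% Tween 80/1% CMC in water, QD 5 days on/2 off per cycle, 2 or 4 cycles. Body weight recorded twice weekly; maximum loss reported.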
# H69AR = assay: Cytotoxicity against human H69AR cells overexpressing MRP1 after 72 hrs by alamar blue assay
# [22] = Resistance ratio of IC50 for human H69AR cells overexpressing MRP1 after 72 hrs s to IC50 for human H69 cells after 72 hrs
compound,measurement,setting,value
CC[C@@]1(O)C(=O)OCc2c1c([N+](=O)[O-])c1n(c2=O)Cc2cc3ccccc3nc2-1,IC50,"NCI-H460 [1]; Homo sapiens, NCI-H460, 72 h",3000 nM
CC[C@@]1(O)C(=O)OCc2c1c(N)c1n(c2=O)Cc2cc3ccccc3nc2-1,IC50,"NCI-H460 [1]; Homo sapiens, NCI-H460, 72 h",18 nM
same,IC50,NCI-H460 [1]; nci-h460,23 nM
same,IC50,PC-3,43 nM
same,IC50,HT-29,230 nM
same,IC50,SK-MEL-2,170 nM
same,IC50,A-375,22 nM
same,IC50,Malme-3M,780 nM
same,IC50,DU-145,780 nM
same,IC50,LNCaP,110 nM
same,IC50,IGROV-1,120 nM
same,IC50,NCI-H460 [2],120 nM
same,Ratio,NCI-H460 [3],5
same,IC50,[4],58 nM
same,IC50,[5],60 nM
same,IC50,NCI-H69,91 nM
same,Ratio,[6],1
same,IC50,"[7]; Homo sapiens, Bone marrow cell",710 nM
same,IC90,"[7]; human, bone marrow cells",4.8 µM
same,IC50,[8],10 nM
same,selectivity ratio,[9],6
same,selectivity ratio,[10],4
same,Tmax,[11],30 min
same,Cmax,[12],600 ng/mL
same,AUC,[13],1500 ng·h/mL
same,half-life,[14],250 min
same,Tmax,[15],30 min
same,Cmax,[16],600 ng/mL
same,AUC,[17],1670 ng·h/mL
same,half-life,[18],210 min
same,Kp,[19],101
same,Activity,NCI-H460 [20],79%
same,Time,NCI-H460 [21],15 days
same,Activity,Mus musculus,4%
same,IC50,H69AR,91 nM
same,Ratio,[22],1
CCc1c2c(nc3ccccc13)-c1c([N+](=O)[O-])c3c(c(=O)n1C2)COC(=O)[C@]3(O)CC,IC50,"NCI-H460 [1]; Homo sapiens, NCI-H460, 72 h",4600 nM
CC[C@@]1(O)C(=O)Nc2c1c(CO)c(=O)n1c2-c2nc3ccccc3cc2C1,IC50,"NCI-H460 [1]; Homo sapiens, NCI-H460, 72 h",7700 nM
